Measured values taken from ChEMBL document CHEMBL4330063, “New naphthopyran analogues of LY290181 as potential tumor vascular-disrupting agents” (Eur J Med Chem, 2019).
pIC50: −log10 of the molar value. Calls of active or inactive are those of the source. No cut-off for these calls is given here.

Legend:
518A2 [1] = experiment: Antiproliferative activity against human 518A2 cells after 72 hrs by MTT assay; format: functional, cell-based; details: for pIC50: 518A2, 72 h
Procedure, shortened: (§1)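 MTT read-out after 72 h of continuous exposure. Viability is expressed as percentage of viable cells relative to untreated controls. IC50 comes from dose-response curves. Values are means±SD of four independent experiments (two for some entries). DMSO was below 1%, with vehicle controls at equal DMSO. Precipitation was excluded spectrometrically and microscopically.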

HT-29 [2] = experiment: Antiproliferative activity against human HT-29 cells after 72 hrs by MTT assay; format: functional, cell-based; details: HT-29, 72 h; procedure, shortened: as §1
A2780 = experiment: Antiproliferative activity against human A2780 cells after 72 hrs by SRB assay; format: functional, cell-based; details: A2780, 72 h
Procedure, shortened: (§2)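 Ovarian A2780 and cisplatin-resistant A2780cis cells were exposed for 72 h and stained with SRB. IC50 comes from dose-response curves, as means±SD of three independent experiments. Final DMSO was below 1%, with matched vehicle controls.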

[3] = Antiproliferative activity against human A2780cis cells after 72 hrs by SRB assay; format: functional, cell-based; procedure, shortened: as §2
DLD-1 = experiment: Antiproliferative activity against human DLD1 cells after 72 hrs by MTT assay; format: functional, cell-based; details: DLD-1, 72 h; procedure, shortened: as §1
EA.hy 926 = experiment: Antiproliferative activity against human EAhy926 cells after 72 hrs by MTT assay; format: functional, cell-based; details: EA.hy 926, 72 h; procedure, shortened: as §1
PANC-1 = experiment: Antiproliferative activity against human PANC1 cells after 72 hrs by MTT assay; format: functional, cell-based; details: PANC-1, 72 h; procedure, shortened: as §1
HCT-116 = experiment: Antiproliferative activity against human HCT116 cells after 72 hrs by MTT assay; format: functional, cell-based; details: HCT-116, 72 h; procedure, shortened: as §1
[4] = Antiproliferative activity against human KB-V1/Vbl cells after 72 hrs by MTT assay; format: functional, cell-based; procedure, shortened: as §1
[5] = Antiproliferative activity against human MCF7/Topo cells after 72 hrs by MTT assay; format: functional, cell-based; procedure, shortened: as §1
HT-29 [6] = experiment: Cell cycle arrest in human HT-29 cells assessed as accumulation of cells at sub G1 phase at 100 nM after 24 hrs by propidium iodide staining-based flow cytometric analysis (reference value: 1.2 +/- 0.3%); format: functional
HT-29 [7] = experiment: Cell cycle arrest in human HT-29 cells assessed as accumulation of cells at sub G1 phase at 250 nM after 24 hrs by propidium iodide staining-based flow cytometric analysis (reference value: 1.2 +/- 0.3%); format: functional
HT-29 [8] = experiment: Cell cycle arrest in human HT-29 cells assessed as accumulation of cells at sub G1 phase at 350 nM after 24 hrs by propidium iodide staining-based flow cytometric analysis (reference value: 1.2 +/- 0.3%); format: functional
HT-29 [9] = experiment: Cell cycle arrest in human HT-29 cells assessed as accumulation of cells at G1 phase at 100 nM after 24 hrs by propidium iodide staining-based flow cytometric analysis (reference value: 75.1 +/- 1.1%); format: functional
HT-29 [10] = experiment: Cell cycle arrest in human HT-29 cells assessed as accumulation of cells at G1 phase at 250 nM after 24 hrs by propidium iodide staining-based flow cytometric analysis (reference value: 75.1 +/- 1.1%); format: functional
HT-29 [11] = experiment: Cell cycle arrest in human HT-29 cells assessed as accumulation of cells at G1 phase at 350 nM after 24 hrs by propidium iodide staining-based flow cytometric analysis (reference value: 75.1 +/- 1.1%); format: functional
HT-29 [12] = experiment: Cell cycle arrest in human HT-29 cells assessed as accumulation of cells at S phase at 100 nM after 24 hrs by propidium iodide staining-based flow cytometric analysis (reference value: 12.3 +/- 0.4%); format: functional
HT-29 [13] = experiment: Cell cycle arrest in human HT-29 cells assessed as accumulation of cells at S phase at 250 nM after 24 hrs by propidium iodide staining-based flow cytometric analysis (reference value: 12.3 +/- 0.4%); format: functional
HT-29 [14] = experiment: Cell cycle arrest in human HT-29 cells assessed as accumulation of cells at S phase at 350 nM after 24 hrs by propidium iodide staining-based flow cytometric analysis (reference value: 12.3 +/- 0.4%); format: functional
HT-29 [15] = experiment: Cell cycle arrest in human HT-29 cells assessed as accumulation of cells at G2/M phase at 100 nM after 24 hrs by propidium iodide staining-based flow cytometric analysis (reference value: 11.4 +/- 1.4%); format: functional
HT-29 [16] = experiment: Cell cycle arrest in human HT-29 cells assessed as accumulation of cells at G2/M phase at 250 nM after 24 hrs by propidium iodide staining-based flow cytometric analysis (reference value: 11.4 +/- 1.4%); format: functional
HT-29 [17] = experiment: Cell cycle arrest in human HT-29 cells assessed as accumulation of cells at G2/M phase at 350 nM after 24 hrs by propidium iodide staining-based flow cytometric analysis (reference value: 11.4 +/- 1.4%); format: functional
Chorioallantoic membrane [18] = experiment: Antiangiogenic activity in Leghorn chicken embryo chorioallantoic membrane assessed as disruption of smaller blood vessels at 5 nmol after 6 hrs by light microscopic analysis; format: functional, tissue-based; details: Gallus gallus
Procedure, shortened: (§3)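 Fertilized chicken eggs, CAM assay. Compound was applied topically into a small silicon foil ring placed on the CAM. The membrane and its extraembryonal blood vessels were monitored over 24 h, with observations at 6 h and 24 h post application.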

Chorioallantoic membrane [19] = experiment: Antiangiogenic activity in Leghorn chicken embryo chorioallantoic membrane assessed as induction of hemorrhages at 5 nmol after 6 hrs by light microscopic analysis; format: functional, tissue-based; details: Gallus gallus; procedure, shortened: as §3
Chorioallantoic membrane [20] = experiment: Antiangiogenic activity in Leghorn chicken embryo chorioallantoic membrane assessed as induction of hemorrhages at 5 nmol after 24 hrs by light microscopic analysis; format: functional, tissue-based; details: Gallus gallus; procedure, shortened: as §3
Chorioallantoic membrane [21] = experiment: Antiangiogenic activity in Leghorn chicken embryo chorioallantoic membrane assessed as reduction in diameter of main blood vessel at 5 nmol after 24 hrs by light microscopic analysis; format: functional, tissue-based; details: Gallus gallus; procedure, shortened: as §3
Chorioallantoic membrane [22] = experiment: Antiangiogenic activity in Leghorn chicken embryo chorioallantoic membrane assessed as reduction in blood vessel area at 5 nmol after 6 hrs by light microscopic analysis relative to control; format: functional, tissue-based; details: Gallus gallus
Procedure, shortened: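 The CAM assay was run with topical application into a silicon foil ring atop the CAM of fertilized chicken eggs. Area covered by blood vessels was quantified by fractal analysis relative to control.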

Chorioallantoic membrane [23] = experiment: Antiangiogenic activity in Leghorn chicken embryo chorioallantoic membrane assessed as effect on blood vessel length at 5 nmol after 6 hrs by light microscopic analysis; format: functional, tissue-based; details: Gallus gallus; procedure, shortened: as §3
518A2 [24] = experiment: Induction of apoptosis in human 518A2 cells assessed as accumulation at subG1 phase; format: functional, cell-based
518A2 [25] = experiment: Induction of cell cycle arrest in human 518A2 cells; format: functional, cell-based
HT-29 [26] = experiment: Cell cycle arrest in human HT-29 cells assessed as accumulation of cells at G2/M phase after 24 hrs by propidium iodide staining-based flow cytometric analysis; format: functional
Chorioallantoic membrane [27] = experiment: Antiangiogenic activity in Leghorn chicken embryo chorioallantoic membrane assessed as disruption of smaller blood vessels at 5 nmol after 24 hrs by light microscopic analysis; format: functional, tissue-based; details: Gallus gallus; procedure, shortened: as §3

| pIC50 (HT-29 [2]) | pIC50 (A2780) | pIC50 (DLD-1) | pIC50 (PANC-1) | pIC50 (HCT-116) | Compound | Activity (518A2 [1]) | pIC50 (518A2 [1]) | pIC50 [3] | pIC50 (EA.hy 926) | pIC50 [4] | pIC50 [5] | Activity (HT-29 [6]) [%] | Activity (HT-29 [7]) [%] | Activity (HT-29 [8]) [%] | Activity (HT-29 [9]) [%] | Activity (HT-29 [10]) [%] | Activity (HT-29 [11]) [%] | Activity (HT-29 [12]) [%] | Activity (HT-29 [13]) [%] | Activity (HT-29 [14]) [%] | further results |
| --- | --- | --- | --- | --- | --- | --- | --- | --- | --- | --- | --- | --- | --- | --- | --- | --- | --- | --- | --- | --- | --- |
| 7.17 | 7.30 | 7.16 | 7.26 | 7.13 | N#CC1=C(N)Oc2c(cc(Cl)c3ccccc23)C1c1cccc(C#N)c1 (stereo unspecified) | Dose-dependent effect | 7.22 | 7.25 | 7.10 | 7.25 | 7.24 | 19.8 | 27.8 | 27 | 51.7 | 22.2 | 13 | 16.1 | 9.1 | 8.5 | Activity (HT-29 [15]): 12.3%; Activity (HT-29 [16]): 40.9%; Activity (HT-29 [17]): 51.6%; Activity (Chorioallantoic membrane [18]): Active; Activity (Chorioallantoic membrane [19]): Active; Activity (Chorioallantoic membrane [20]): inactive; Activity (Chorioallantoic membrane [21]): Active; Activity (Chorioallantoic membrane [22]): inactive; Activity (Chorioallantoic membrane [23]): inactive; Activity (518A2 [24]): Active; Activity (518A2 [25]): inactive; Activity (HT-29 [26]): Dose-dependent effect; Activity (Chorioallantoic membrane [27]): inactive |
| 6.99 | 6.98 | 7.01 | 7.03 | 7.04 | N#CC1=C(N)Oc2c(cc(Cl)c3ccccc23)C1c1cc(F)cc(F)c1 (stereo unspecified) | Dose-dependent effect | 7.62 | 6.81 | 7.17 | 7.04 | 7.10 | 3.3 | 4.5 | 3.5 | 52 | 3 | 1.6 | 19.6 | 2.3 | 2.2 | Activity (HT-29 [15]): 25%; Activity (HT-29 [16]): 90.3%; Activity (HT-29 [17]): 90.3%; Activity (Chorioallantoic membrane [18]): Active; Activity (Chorioallantoic membrane [19]): Active; Activity (Chorioallantoic membrane [20]): inactive; Activity (Chorioallantoic membrane [21]): Active; Activity (Chorioallantoic membrane [22]): inactive; Activity (Chorioallantoic membrane [23]): inactive; Activity (518A2 [24]): Active; Activity (518A2 [25]): inactive; Activity (HT-29 [26]): Dose-dependent effect; Activity (Chorioallantoic membrane [27]): inactive |
